# Activity calls are given as the source filed them. No cut-off for these calls is given here.
# Key:
# [1] = test system: Pseudomonas aeruginosa; assay: Antimicrobial activity against Pseudomonas aeruginosa ATCC 9027 after 24 hrs by broth microdilution method; assay type: functional
# Method in brief: (§1)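 Microplate broth microdilution with a serial dilution series of compounds, using chloramphenicol as the antibacterial control. Bacterial plates were incubated at 35 °C for 24 h.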
# [2] = test system: Staphylococcus aureus; assay: Ratio of MIC100 for chloramphenicol to MIC100 of compound for Staphylococcus aureus ATCC 6538 after 24 hrs by broth microdilution method; assay type: functional
# [3] = test system: Nannizzia gypsea; assay: Antifungal activity against Microsporum gypseum after 48 hrs by broth microdilution method; assay type: functional
# Method in brief: (§2)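 Broth microdilution against filamentous fungi with serially diluted compounds. Amphotericin B (fungicidal) and fluconazole (fungistatic) were run as controls. Plates were incubated at 30 °C for 48 h.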
# [4] = test system: Trichophyton tonsurans; assay: Antifungal activity against Trichophyton tonsurans after 48 hrs by broth microdilution method; assay type: functional; method in brief: as §2
# [5] = test system: Cryptococcus neoformans; assay: Antifungal activity against Cryptococcus neoformans ATCC 90012 after 24 hrs by broth microdilution method; assay type: functional
# Method in brief: (§3)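 Broth microdilution in microplates with a serial dilution series of compounds. Amphotericin B served as the fungicidal control and fluconazole as the fungistatic control. Yeast plates were incubated at 37 °C for 24 h.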
# [6] = test system: Candida tropicalis; assay: Antifungal activity against Candida tropicalis ATCC 750 after 24 hrs by broth microdilution method; assay type: functional; method in brief: as §3
# [7] = test system: Candida parapsilosis; assay: Antifungal activity against Candida parapsilosis ATCC 69548 after 24 hrs by broth microdilution method; assay type: functional; method in brief: as §3
# [8] = test system: Staphylococcus epidermidis; assay: Ratio of MIC100 for chloramphenicol to MIC100 of compound for Staphylococcus epidermidis ATCC 12228 after 24 hrs by broth microdilution method; assay type: functional
# [9] = test system: Candida albicans; assay: Antifungal activity against Candida albicans ATCC 09548 after 24 hrs by broth microdilution method; assay type: functional; method in brief: as §3
# [10] = test system: Pichia kudriavzevii; assay: Antifungal activity against Candida krusei ATCC 6258 after 24 hrs by broth microdilution method; assay type: functional; method in brief: as §3
# [11] = test system: Staphylococcus aureus; assay: Antimicrobial activity against Staphylococcus aureus ATCC 6538 after 24 hrs by broth microdilution method; assay type: functional; details: ATCC 6538, 24 h; method in brief: as §1
# [12] = test system: Nakaseomyces glabratus; assay: Antifungal activity against Candida glabrata ATCC 90030 after 24 hrs by broth microdilution method; assay type: functional; method in brief: as §3
# [13] = test system: Escherichia coli; assay: Antimicrobial activity against Escherichia coli ATCC 25922 after 24 hrs by broth microdilution method; assay type: functional; method in brief: as §1
# [14] = Cytotoxicity against human PBMC after 48 hrs by MTT assay; assay type: cell-based; details: PBMC (peripheral blood mononuclear cells)
# Method in brief: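 Normal human PBMC from healthy volunteers were isolated by Ficoll-Hypaque density gradient and seeded at 2.4 × 10⁶ cells/mL. Compounds were added at 100 to 0.06 and cells held 48 h at 37 °C, 5% CO₂. MTT was then added for 4 h, formazan dissolved in DMSO and A560 read. Untreated cells were taken as 100% viability. CC50 was obtained by linear regression.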
# [15] = test system: Bacillus cereus; assay: Antimicrobial activity against Bacillus cereus ATCC 11778 after 24 hrs by broth microdilution method; assay type: functional; details: ATCC 11778, 24 h; method in brief: as §1
# [16] = test system: Salmonella typhimurium; assay: Antimicrobial activity against Salmonella typhimurium ATCC 14028 after 24 hrs by broth microdilution method; assay type: functional; details: Salmonella enterica subsp. enterica serovar Typhimurium; method in brief: as §1
# [17] = test system: Proteus mirabilis; assay: Antimicrobial activity against Proteus mirabilis ATCC 25933 after 24 hrs by broth microdilution method; assay type: functional; method in brief: as §1
# [18] = test system: Staphylococcus epidermidis; assay: Antimicrobial activity against Staphylococcus epidermidis ATCC 12228 after 24 hrs by broth microdilution method; assay type: functional; details: ATCC 12228, 24 h; method in brief: as §1
compound,measurement,setting,value
CC(C)=CCC[C@]1(C)[C@@H](CC=C(C)C)C[C@@]2(CC=C(C)C)C(=O)C(C(=O)c3ccc(OS(=O)(=O)c4ccc(C)cc4)c(OS(=O)(=O)c4ccc(C)cc4)c3)=C(O)[C@]1(CC=C(C)C)C2=O,MIC50,[1],inactive
same,MIC100,[1],inactive
same,Ratio,[2],4.39
same,MIC50,[3],inactive
same,MIC100,[3],inactive
same,MIC50,[4],inactive
same,MIC100,[4],inactive
same,MIC100,[5],inactive
same,MIC50,"[5]; ATCC 90012, 24 h",43.9 µM
same,MIC50,[6],inactive
same,MIC100,[6],inactive
same,MIC50,[7],inactive
same,MIC100,[7],inactive
same,Ratio,[8],3.5
same,MIC50,[9],inactive
same,MIC100,[9],inactive
same,MIC50,[10],inactive
same,MIC100,[10],inactive
same,MIC50,[11]; read-out: MIC50,43 µM
same,MIC,[11]; read-out: MIC100,2.74 µM
same,MIC50,[12],inactive
same,MIC100,[12],inactive
same,MIC50,[13],inactive
same,MIC100,[13],inactive
same,CC50 at 48 h,[14],> 113 µM
same,MIC50,[15],171 µM
same,MIC,[15]; read-out: MIC100,21.9 µM
same,MIC50,[16],inactive
same,MIC100,[17],inactive
same,MIC50,[18],2740 µM

# — ChEMBL document CHEMBL2010801, “Semisynthesis and antimicrobial activity of novel guttiferone-A derivatives” (Bioorg Med Chem, 2012)
